Experiments:
Brd4 [1] = molecular target: T1, Brd4 (Homo sapiens, UniProt O60885); test: BET protein degradation in HeLa cells, Western blot; format: cell-based; settings: 24 h, 1–3 μM
Outline: (§1)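 HeLa cells were kept in DMEM with 10% FBS, […], penicillin/streptomycin at 37 °C, 5% CO2. They were seeded in six-well plates and treated the next day. They were PBS-washed and lysed on ice in RIPA with protease inhibitors, Benzonase and 0.5 mM MgCl2, then sonicated and centrifuged. Protein was quantified by BCA. Immunoblots used Brd2, Brd3, Brd4 and β-actin antibodies with IRDye 800CW secondaries; band intensities were quantified on an Odyssey imager.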

Brd2 [2] = molecular target: T2, Brd2 (Homo sapiens, UniProt P25440); test: Isobaric tagging; format: cell-based; settings: HeLa cells, 24 h, proteomics
Brd3 [3] = molecular target: T3, Brd3 (Homo sapiens, UniProt Q15059); test: Isobaric tagging; format: cell-based; settings: HeLa cells, 24 h, proteomics
Brd2 [4] = molecular target: T2, Brd2; test: BET protein degradation in HeLa cells, Western blot; format: cell-based; settings: 24 h
Outline: as §1

Brd3 [5] = molecular target: T3, Brd3; test: as above; format: cell-based; settings: 24 h
Outline: as §1

Brd4 [6] = molecular target: T1, Brd4; test: Isobaric tagging; format: cell-based; settings: HeLa cells, AT1 1 µM, 24 h; 5,674 proteins quantified
VCB and Brd4^BD2 = VCB and Brd4^BD2 (Homo sapiens, UniProt O60885+P40337); test: ITC, VCB titrated into PROTAC:BD complex; format: binding
[7] = ITC 25 °C, VCB into PROTAC:Brd4^BD2 vs VCB into PROTAC

Sequence of VCB and Brd4^BD2 (P40337 54-213, other chains not shown): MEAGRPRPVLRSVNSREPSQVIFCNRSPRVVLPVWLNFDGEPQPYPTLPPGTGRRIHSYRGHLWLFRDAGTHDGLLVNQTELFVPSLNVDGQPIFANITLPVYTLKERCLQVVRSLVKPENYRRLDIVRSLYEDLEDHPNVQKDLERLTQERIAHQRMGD
Sequence of VCB and Brd4^BD2 (Q15370 1-104, other chains not shown, further chain): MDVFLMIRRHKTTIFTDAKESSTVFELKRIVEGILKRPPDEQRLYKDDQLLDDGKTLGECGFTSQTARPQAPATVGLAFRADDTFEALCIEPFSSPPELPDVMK
Sequence of VCB and Brd4^BD2 (Q15369 17-112, other chains not shown, further chain): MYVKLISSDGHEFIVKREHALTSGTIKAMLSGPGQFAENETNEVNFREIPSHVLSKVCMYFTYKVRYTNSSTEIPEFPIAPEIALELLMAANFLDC
T3 sequence (Q15059 whole entry): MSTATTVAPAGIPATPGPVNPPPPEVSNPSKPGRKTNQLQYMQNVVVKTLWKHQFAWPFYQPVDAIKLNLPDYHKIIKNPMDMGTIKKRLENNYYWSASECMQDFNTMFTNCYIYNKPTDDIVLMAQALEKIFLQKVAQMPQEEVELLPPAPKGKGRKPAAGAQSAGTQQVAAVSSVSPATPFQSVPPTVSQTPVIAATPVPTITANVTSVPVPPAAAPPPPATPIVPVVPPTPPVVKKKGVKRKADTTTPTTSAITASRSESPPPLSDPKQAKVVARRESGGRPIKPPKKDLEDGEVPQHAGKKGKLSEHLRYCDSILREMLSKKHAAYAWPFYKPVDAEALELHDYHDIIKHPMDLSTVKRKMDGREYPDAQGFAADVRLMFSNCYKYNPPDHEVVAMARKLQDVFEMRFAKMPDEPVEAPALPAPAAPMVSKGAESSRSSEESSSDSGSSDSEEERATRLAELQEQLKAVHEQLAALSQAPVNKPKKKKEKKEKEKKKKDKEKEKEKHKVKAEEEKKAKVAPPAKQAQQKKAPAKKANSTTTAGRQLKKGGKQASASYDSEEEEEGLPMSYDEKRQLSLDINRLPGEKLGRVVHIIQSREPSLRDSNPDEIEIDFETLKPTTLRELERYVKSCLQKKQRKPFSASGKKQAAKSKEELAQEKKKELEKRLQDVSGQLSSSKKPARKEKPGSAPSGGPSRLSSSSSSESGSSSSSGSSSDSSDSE
T2 sequence (P25440 whole entry): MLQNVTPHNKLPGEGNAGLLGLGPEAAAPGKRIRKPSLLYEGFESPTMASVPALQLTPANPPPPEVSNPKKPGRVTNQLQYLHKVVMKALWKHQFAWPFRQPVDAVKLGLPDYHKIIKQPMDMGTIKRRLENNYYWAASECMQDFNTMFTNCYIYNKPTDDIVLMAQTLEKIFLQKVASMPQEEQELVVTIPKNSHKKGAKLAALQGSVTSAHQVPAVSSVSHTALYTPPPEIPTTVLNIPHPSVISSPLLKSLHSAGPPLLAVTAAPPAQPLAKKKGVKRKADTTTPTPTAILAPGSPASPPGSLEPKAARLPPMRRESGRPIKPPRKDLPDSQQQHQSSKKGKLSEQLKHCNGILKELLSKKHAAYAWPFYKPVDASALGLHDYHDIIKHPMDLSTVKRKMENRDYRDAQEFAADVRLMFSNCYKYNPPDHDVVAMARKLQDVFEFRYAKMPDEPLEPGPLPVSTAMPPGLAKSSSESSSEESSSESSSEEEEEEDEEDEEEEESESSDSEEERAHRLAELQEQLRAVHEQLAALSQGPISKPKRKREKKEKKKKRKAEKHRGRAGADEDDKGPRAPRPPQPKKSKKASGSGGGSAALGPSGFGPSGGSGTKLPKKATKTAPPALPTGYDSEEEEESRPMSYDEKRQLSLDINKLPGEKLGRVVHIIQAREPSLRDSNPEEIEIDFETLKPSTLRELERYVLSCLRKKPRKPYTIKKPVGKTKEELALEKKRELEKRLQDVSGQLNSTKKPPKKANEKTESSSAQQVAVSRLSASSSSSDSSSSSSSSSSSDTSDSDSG

## CC(=O)N[C@H](C(=O)N1C[C@H](O)C[C@H]1C(=O)NCc1ccc(-c2scnc2C)cc1)C(C)(C)SCCCCCCNC(=O)C[C@@H]1N=C(c2ccc(Cl)cc2)c2c(sc(C)c2C)-n2c(C)nnc21 [AT1, (2S,4R)-1-((R)-2-acetamido-3-((6-(2-((S)-4-(4-chlorophenyl)-2,3,9-trimethyl-6H-thieno[3,2-f][1,2,4]triazolo[4,3-a][1,4]diazepin-6-yl)acetamido)hexyl)thio)-3-methylbutanoyl)-4-hydroxy-N-(4-(4-methylthiazol-5-yl)benzyl)pyrrolidine-2-carboxamide]
Brd4 [1]
  Brd4 protein level by immunoblot: depletion of Brd4
Brd2 [2]
  effect on protein level of Brd2: no effect on protein levels
Brd3 [3]
  effect on protein level of Brd3: no effect on protein levels
Brd2 [4]
  activity against Brd2 (protein level by immunoblot): negligible activity
Brd3 [5]
  activity against Brd3 (protein level by immunoblot): negligible activity
Brd4 [6]
  Brd4 protein level after treatment (depleted to): ~ 40%
VCB and Brd4^BD2; [7]
  ΔpKd (pKd ternary − pKd binary): 0.84 ± 0.07
  α (cooperativity, Kd binary/Kd ternary): 7
VCB and Brd4^BD2; ITC, Brd4^BD2
  ΔG (binary + ternary), stability of ternary complex: -84.5 ± 0.84 kJ/mol

From publication PMC5392356 (Nature chemical biology, 2017)
